The source made the active and inactive calls. The calls are words filed in the database; no cut-off is given here.
How the values were obtained:
[1] = system: MCF7; assay: Induction of apoptosis in human MCF7 cells assessed as late apoptotic cells at 1 uM after 24 hrs by Annexin-V FITC/propidium iodide staining based flow cytometry (reference value: 0.255%); assay type: functional
[2] = system: MCF7; assay: Cytotoxicity against human MCF7 cells at 10 to 50 uM after 24 hrs by LDH assay; assay type: functional, cell-based
Outline: (§1)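 Membrane integrity assay on MCF-7 and Bel-7402 cells seeded at ~5 × 10^3 per well for 24 h, then given compounds at 10, 20 or 50 μM. Culture medium collected and assayed with CytoTox-ONE LDH reagent for 10 min, followed by stop solution. Fluorescence read at Ex 560/Em 590 nm. Expressed as percentage of unstimulated cells.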

[3] = system: Mus musculus; assay: Hepatotoxicity in Balb/c nude mouse xenografted with human MCF7 cells assessed as morphological changes in liver at 20 mg/kg/day, iv for 4 weeks by hematoxylin and eosin staining based microscopic method; assay type: toxicity, organism-based; conditions: in vivo, 672 h
Outline: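 Male BALB/c nude mice (6 weeks old) carrying subcutaneous MCF-7 xenografts (1 × 10^6 cells). Dosed iv 20 mg/kg daily for 28 days in 10% DMF/2% poloxamer/88% saline; six mice per group. Organs then fixed in 4% paraformaldehyde, paraffin-embedded, cut at 5 μm, stained with Harris hematoxylin and eosin-phloxine, and examined by light microscopy.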

[4] = Antiproliferative activity against human KB/CP4 cells after 48 hrs by MTT assay; assay type: functional, cell-based; conditions: KB/CP4, 48 h
Outline: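 Colorimetric MTT assay. KB-3-1, NCI-H460 and Bel-7404 cells were seeded at 4000 cells/well; resistant KB/CP4, NCI-H460/MX20 and Bel-7404/CP20 were seeded at 7000 cells/well. Cells were pre-incubated 24 h at 37 °C, 5% CO2, then exposed to a compound concentration series for 48 h with DMSO ≤0.25%. Absorbance read at 570 nm. Quadruplicate wells, three repeats; means ± SD.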

[5] = system: MCF7; assay: Cell cycle arrest in human MCF7 cells assessed as accumulation at S phase at 0.5 uM after 48 hrs by propidium iodide staining based flow cytometry (reference value: 37.18%); assay type: functional
Outline: (§2)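 MCF-7 cells, 5 × 10^4 per well, seeded overnight, then exposed to 0.125–1 μM compound, or DMSO, for 48 h. Ethanol-fixed (70%, −20 °C, 12 h) and stained with PI/RNase at 37 °C for 30 min. Phase distribution determined by flow cytometry.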

[6] = system: MCF7; assay: Cell cycle arrest in human MCF7 cells assessed as accumulation at G2/M phase at 0.25 uM after 48 hrs by propidium iodide staining based flow cytometry (reference value: 13.05%); assay type: functional; outline: as §2
[7] = system: MCF7; assay: Induction of apoptosis in human MCF7 cells assessed as decrease in Bcl2 protein expression at 0.5 to 1 uM after 48 hrs by Western blot method; assay type: functional, cell-based
Outline: (§3)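 MCF-7 cells exposed to 0–1 μM compound for 48 h, then lysed on ice. Lysate (20 μg protein) run on 8–12% SDS-PAGE and transferred to PVDF. Probed overnight at 4 °C with primary antibodies, then fluorescent secondaries. Band densities normalized to β-actin. Mean ± SD of three independent experiments.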

[8] = system: K562; assay: Antiproliferative activity against human K562 cells after 72 hrs by MTT assay; assay type: functional, cell-based; conditions: K562, 72 h
Outline: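 MGC-803 and MCF-7 cells grown in DMEM (MCF-7 with 1× NEAA); Bel-7402 and K562 grown in RPMI 1640; all media with 10% FBS. Cells seeded at 3500/well, pre-incubated 24 h, then exposed to compounds in fresh medium (DMSO ≤0.25%) for 72 h at 37 °C. MTT read-out at 570 nm. Quadruplicate wells, repeated three times; means ± SD (n = 3).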

[9] = system: MCF7; assay: Induction of mitochondrial membrane potential depolarization in human MCF7 cells after 36 hrs by JC1 staining based fluorescence microscopic method; assay type: functional, cell-based
Outline: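 MCF-7 cells were treated with 0, 0.25, 0.5 or 1 μM for 36 h and loaded with 10 μg/mL JC-1 for 30 min at 37 °C, then washed in PBS. Monomers were read at ex 490/em 535 nm and aggregates at ex 525/em 600 nm, by plate reader or fluorescence microscopy. The red/green ratio came from 10,000 cells per group, in triplicate, mean ± SD.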

[10] = system: Bel-7402; assay: Cytotoxicity against human Bel7402 cells at 10 to 50 uM after 24 hrs by LDH assay; assay type: functional, cell-based; outline: as §1
[11] = system: Mus musculus; assay: Nephrotoxicity in Balb/c nude mouse xenografted with human MCF7 cells assessed as morphological changes in kidney at 20 mg/kg/day, iv for 4 weeks by hematoxylin and eosin staining based microscopic method; assay type: toxicity, organism-based; conditions: in vivo, 672 h
Outline: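 Male BALB/c nude mice aged six weeks received 1 × 10^6 MCF-7 cells subcutaneously in the right flank. After 7 d they were randomized and dosed 20 mg/kg iv once daily in 10% DMF/2% poloxamer/88% saline; saline control. Heart, liver, spleen, lung and kidney were fixed in 4% paraformaldehyde, paraffin-embedded, sectioned at 5 μm, H&E stained and examined microscopically.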

[12] = system: MCF7; assay: Downregulation of CyclinB protein expression in human MCF7 cells after 48 hrs by Western blot method; assay type: functional, cell-based; outline: as §3
[13] = system: MCF7; assay: Induction of apoptosis in human MCF7 cells assessed as early apoptotic cells at 0.5 uM after 24 hrs by Annexin-V FITC/propidium iodide staining based flow cytometry (reference value: 2.65%); assay type: functional
[14] = system: MCF7; assay: Induction of apoptosis in human MCF7 cells assessed as increase in Bax protein expression at 0.5 to 1 uM after 48 hrs by Western blot method; assay type: functional, cell-based
Outline: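 MCF-7 cells were treated at 0, 0.125, 0.25, 0.5 or 1 μM for 48 h, washed in ice-cold PBS and lysed on ice for 20 min. Lysates were spun at 13,000 g, 4 °C. 20 μg protein was run on SDS-PAGE and blotted to PVDF, probed overnight at 4 °C with primary antibodies, then with fluorescent secondary antibodies. Band density was expressed relative to β-actin; three independent experiments.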

[15] = system: MCF7; assay: Induction of apoptosis in human MCF7 cells after 24 hrs by Annexin-V FITC/propidium iodide staining based flow cytometry; assay type: functional, cell-based
[16] = system: Mus musculus; assay: Toxicity in ICR mouse xenografted with […] cells assessed as changes in body weight at 20 mg/kg/day, iv for 3 weeks measured once in 2 days during compound dosing; assay type: organism-based; conditions: in vivo
Outline: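 Mice received 1 × 10^6 tumor cells subcutaneously in the right flank: MCF-7 in male BALB/c nude mice aged six weeks, H22 in male ICR mice aged five weeks. After 7 d they were randomized (six or eight per group). Dosing was 20 mg/kg iv daily in 10% DMF/2% poloxamer/88% saline for 21 or 28 days; saline control. Body weight was recorded every 2 days.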

[17] = system: MCF7; assay: Induction of apoptosis in human MCF7 cells assessed as early apoptotic cells at 1 uM after 24 hrs by Annexin-V FITC/propidium iodide staining based flow cytometry (reference value: 2.65%); assay type: functional
[18] = system: MCF7; assay: Induction of apoptosis in human MCF7 cells assessed as live cells at 0.25 uM after 24 hrs by Annexin-V FITC/propidium iodide staining based flow cytometry (reference value: 97%); assay type: functional

C=C1C(=O)[C@]23[C@H](OC(=O)/C=C/c4ccccc4)[C@H]1CC[C@H]2[C@]12C=CCC(C)(C)[C@H]1[C@H](O)[C@]3(O)OC2
Activity [1]: 45.2% | Activity [2]: inactive | Activity [3]: Non-Toxic | IC50 [4]: 1560 nM | Activity [5]: 31.9% | Activity [6]: 16.73% | Activity [7]: Active | IC50 [8]: 290 nM | Activity [9]: Dose-dependent effect | Activity [10]: inactive | Activity [11]: Non-Toxic | Activity [12]: Dose-dependent effect | Activity [13]: 13.3% | Activity [14]: Active | Activity [15]: Dose-dependent effect | Activity [16]: Non-Toxic | Activity [17]: 22.4% | Activity [18]: 69.7%
